Reference: ChEMBL document CHEMBL5108003, “Identification of 2-hydroxybenzoic acid derivatives as selective SIRT5 inhibitors” (Eur J Med Chem, 2022)

Columns and labels:
[1] = molecular target: T1, NAD-dependent protein deacylase sirtuin-5, mitochondrial (Homo sapiens, UniProt Q9NXA8); assay: Stabilization of human SIRT5 assessed as change in melting temperature at 100 uM by thermal shift assay
Outline: (§1)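 Recombinant wild-type SIRT5 at 0.2 mg/ml final in 20 mM Bis-Tris propane pH 7.5 with 150 mM NaCl. The dye was 0.1 mM 1,8-ANS, and compound was at 100 μM with DMSO as the vehicle reference. Wells were overlaid with silicon oil and heated continuously from 25 °C to 90 °C. Tm came from fluorescence melt curves versus the DMSO control. Each reaction was run in quadruplicate.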
Target sequence in this assay (Q9NXA8 37-310 limits assumed): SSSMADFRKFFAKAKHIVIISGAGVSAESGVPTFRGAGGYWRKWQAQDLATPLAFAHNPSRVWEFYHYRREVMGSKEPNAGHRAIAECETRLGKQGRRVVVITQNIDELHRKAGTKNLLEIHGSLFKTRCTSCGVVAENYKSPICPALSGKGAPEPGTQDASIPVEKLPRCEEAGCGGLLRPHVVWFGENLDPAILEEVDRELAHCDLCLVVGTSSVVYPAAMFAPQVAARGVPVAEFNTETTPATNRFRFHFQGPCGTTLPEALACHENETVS

[2] = molecular target: T1, NAD-dependent protein deacylase sirtuin-5, mitochondrial; assay: Inhibition of human SIRT5 using fluorogenic substrate preincubated for 1 hr in presence of NAD followed by substrate addition and measured after 15 to 30 mins by trypsin-coupled fluorescence plate reader analysis
Target sequence in this assay (Q9NXA8 whole entry): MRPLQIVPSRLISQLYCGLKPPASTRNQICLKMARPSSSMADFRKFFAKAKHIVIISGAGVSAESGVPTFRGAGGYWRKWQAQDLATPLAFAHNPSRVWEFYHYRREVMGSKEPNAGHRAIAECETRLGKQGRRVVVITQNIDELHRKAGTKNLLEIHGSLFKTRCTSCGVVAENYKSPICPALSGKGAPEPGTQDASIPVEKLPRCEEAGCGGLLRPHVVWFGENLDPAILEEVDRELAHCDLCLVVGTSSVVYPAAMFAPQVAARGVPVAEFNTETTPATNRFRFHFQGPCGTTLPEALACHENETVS

[3] = molecular target: T1, NAD-dependent protein deacylase sirtuin-5, mitochondrial; assay: Stabilization of wild type human SIRT5 assessed as melting temperature at 100 uM by thermal shift assay; outline: as §1
Target sequence in this assay (Q9NXA8 37-310 limits assumed): as the sequence (Q9NXA8 37-310 limits assumed) above

Compound | ΔTm [1] | IC50 [2] | Tm [3]
O=C(O)c1ccc(NC(=S)Nc2nc(-c3ccc(Br)cc3)cs2)cc1O | 1.2 °C | – | –
Cc1ccccc1-c1csc(NC(=S)Nc2ccc(C(=O)O)c(O)c2)n1 | 1.1 °C | – | –
Cc1ccc(-c2csc(NC(=S)Nc3ccc(C(=O)O)c(O)c3)n2)cc1 | 1.4 °C | – | –
N#Cc1ccc(-c2csc(NC(=S)Nc3ccc(C(=O)O)c(O)c3)n2)cc1 | 2.1 °C | – | –
COc1cccc(-c2csc(NC(=S)Nc3ccc(C(=O)O)c(O)c3)n2)c1 | 0.9 °C | – | –
O=C(O)c1ccc(NC(=S)Nc2nc(-c3ccc([N+](=O)[O-])cc3)cs2)cc1O | 1.8 °C | – | –
O=C(O)c1ccc(NC(=S)Nc2nc(-c3ccc(F)cc3F)cs2)cc1O | 1.9 °C | – | –
CCOC(=O)c1ccc(Nc2nc(-c3ccc(NC(C)=O)cc3)cs2)cc1O | 0.12 °C | > 400 µM | –
CC(=O)Nc1ccc(-c2csc(Nc3ccc(C(=O)O)c(O)c3)n2)cc1 | 1.8 °C | – | 52.8 °C
O=C(O)c1ccc(NC(=S)Nc2nc(-c3ccc(C(F)(F)F)cc3)cs2)cc1O | 1.2 °C | 24.3 µM | –
N#Cc1ccc(-c2csc(NC(=S)Nc3ccc(C(=O)O)c(O)c3)n2)c(F)c1 | 1.9 °C | – | –
O=C(O)c1ccc(NC(=S)Nc2nc(-c3ccc([N+](=O)[O-])cc3F)cs2)cc1O | 1.6 °C | – | –
O=C(O)c1ccc(NC(=S)Nc2nc(-c3cccc(C(F)(F)F)c3)cs2)cc1O | 1.1 °C | 26.8 µM | –
CC(=O)Nc1ccc(-c2csc(Nc3ccc(C(=O)O)cc3)n2)cc1 | 0.53 °C | 201 µM | –
COc1ccc(-c2csc(NC(=S)Nc3ccc(C(=O)O)c(O)c3)n2)cc1 | 0.9 °C | – | –
Cc1cccc(-c2csc(NC(=S)Nc3ccc(C(=O)O)c(O)c3)n2)c1 | 1.2 °C | – | –
Cc1ccc(C(=O)Nc2ccc(S(=O)(=O)O)c3cc(S(=O)(=O)O)cc(S(=O)(=O)O)c23)cc1NC(=O)c1cccc(NC(=O)Nc2cccc(C(=O)Nc3cc(C(=O)Nc4ccc(S(=O)(=O)O)c5cc(S(=O)(=O)O)cc(S(=O)(=O)O)c45)ccc3C)c2)c1 | – | – | 51 °C

The remaining lines, values ahead:

ΔTm [1] | IC50 [2] | Tm [3] | Compound
0.8 °C | – | – | O=C(O)c1ccc(NC(=S)Nc2nc(-c3ccc(O)cc3)cs2)cc1O
1.3 °C | – | – | O=C(O)c1ccc(NC(=S)Nc2nc(-c3ccc(F)c(S(=O)(=O)NC4CCCC4)c3)cs2)cc1O
1.1 °C | – | – | O=C(O)c1ccc(NC(=S)Nc2nc(-c3ccc(Cl)cc3)cs2)cc1O
1 °C | – | – | O=C(O)c1ccc(NC(=S)Nc2nc(-c3ccccc3F)cs2)cc1O
0.9 °C | – | – | CC(=O)Nc1ccccc1-c1csc(NC(=S)Nc2ccc(C(=O)O)c(O)c2)n1
0.8 °C | – | – | CNS(=O)(=O)c1cccc(-c2csc(NC(=S)Nc3ccc(C(=O)O)c(O)c3)n2)c1
1.8 °C | – | – | O=C(O)c1ccc(NC(=S)Nc2nc(-c3ccc(F)c(F)c3)cs2)cc1O
1.22 °C | – | – | O=C(O)c1ccc(NC(=S)Nc2nc(-c3cccc(F)c3)cs2)cc1O
1.8 °C | – | – | O=C(O)c1ccc(NC(=S)Nc2nc(-c3ccc([N+](=O)[O-])c(F)c3)cs2)cc1O
0.9 °C | – | – | CNS(=O)(=O)c1ccc(-c2csc(NC(=S)Nc3ccc(C(=O)O)c(O)c3)n2)cc1
1.8 °C | – | – | N#Cc1ccc(-c2csc(NC(=S)Nc3ccc(C(=O)O)c(O)c3)n2)cc1F
1.8 °C | – | – | O=C(O)c1ccc(NC(=S)Nc2nc(-c3ccc([N+](=O)[O-])c(S(=O)(=O)NCc4ccccc4)c3)cs2)cc1O
0.72 °C | – | – | O=C(O)c1ccc(NC(=S)Nc2nc(-c3cccc(O)c3)cs2)cc1O
2.5 °C | – | – | CC(=O)Nc1ccc(-c2csc(NC(=S)Nc3ccc(C(=O)O)c(O)c3)n2)cc1
1.3 °C | – | – | O=C(O)c1ccc(NC(=S)Nc2nc(-c3ccc(F)cc3)cs2)cc1O
1.9 °C | – | – | O=C(O)c1ccc(NC(=S)Nc2nc(-c3ccc(F)c(S(=O)(=O)NCc4ccccc4)c3)cs2)cc1O
1.5 °C | – | – | CC(=O)Nc1cccc(-c2csc(NC(=S)Nc3ccc(C(=O)O)c(O)c3)n2)c1
